Assay results as given in ChEMBL document CHEMBL1158076, “Bioactive guaianolides from siyekucai (Ixeris chinensis)” (J Nat Prod, 2006).
pIC50: −log10 of the molar value. Where a name gives a salt, the structure may show the parent alone. Active and inactive are the calls of the source. No cut-off for these calls is given here.

Legend:
A549 [1] = experiment: Inhibition of ICAM1 induction in human A549 cells pretreated for 1 hr in presence of IL1alpha for 6 hrs; format: functional, cell-based
WI-38 = experiment: Cytotoxicity against human WI38 cells; format: functional, cell-based
A549 [2] = experiment: Cytotoxicity against human A549 cells after 24 hrs by MTT method; format: cell-based; settings: A549, 24 h
Procedure, shortened: (§1)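 A549 cells were exposed to serial dilutions for 24 h and viability was read by MTT, in triplicate cultures. Viability (%) = (experimental − background absorbance)/(control − background absorbance) × 100, and IC50 was derived from it.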

[3] = Cytotoxicity against human Hep G2 cells; format: functional, cell-based; settings: HepG2
WI-38 VA13 = experiment: Cytotoxicity against human VA13 cells; format: functional, cell-based
A549 [4] = experiment: Inhibition of ICAM1 induction in human A549 cells pretreated for 1 hr in presence of TNFalpha for 6 hrs; format: functional, cell-based
A549 [5] = experiment: Inhibition of ICAM1 induction in human A549 cells <100 uM pretreated for 1 hr at in presence of IL1alpha for 6 hrs; format: functional, cell-based
A549 [6] = experiment: Inhibition of ICAM1 induction in human A549 cells at <100 uM pretreated for 1 hr in presence of TNFalpha for 6 hrs; format: functional, cell-based
A549 [7] = experiment: Cytotoxicity against human A549 cells at <100 uM after 24 hrs by MTT method; format: cell-based; settings: a549, 24 h; procedure, shortened: as §1
A549 [8] = experiment: Inhibition of ICAM1 induction in human A549 cells in presence of IL1alpha; format: functional, cell-based

Row | Structure (SMILES) | pIC50 (A549 [1]) | pIC50 (WI-38) | pIC50 (A549 [2]) | pIC50 [3] | pIC50 (WI-38 VA13) | pIC50 (A549 [4]) | Activity (A549 [5]) | Activity (A549 [6]) | Activity (A549 [7]) | pIC50 (A549 [8])
1 | C=C1C(=O)O[C@@H]2[C@H]3C(CO)=CC(=O)C3=C(C)CC[C@@H]12 | 4.79 | 5.57 | < 4.00 | 4.60 | 5.07 | 4.70 | – | – | – | –
2 | C=C1[C@@H]2[C@H]3OC(=O)C(=C)[C@@H]3CC[C@@](C)(O)[C@@H]2C[C@@H]1O[C@@H]1O[C@H](COC(=O)Cc2ccc(O)cc2)[C@@H](O)[C@H](O)[C@H]1OC(=O)Cc1ccc(O)cc1 [CHINENSIOLIDE E] | < 4.00 | 4.64 | < 4.00 | 3.85 | 6.14 | < 4.00 | inactive | inactive | Non-toxic | –
3 | COc1cccc2c1C(=O)c1c(O)c3c(c(O)c1C2=O)C[C@@](O)(C(=O)CO)C[C@@H]3O[C@H]1C[C@H](N)[C@H](O)[C@H](C)O1 [DOXORUBICIN HYDROCHLORIDE] | – | 6.15 | – | – | 6.40 | – | – | – | – | –
4 | C=C1C(=O)O[C@@H]2[C@H]3C(=C)[C@@H](O[C@@H]4O[C@H](COC(=O)Cc5ccc(O)cc5)[C@@H](O)[C@H](O)[C@H]4O)C[C@H]3C(=C)C[C@@H](OC(=O)Cc3ccc(O)cc3)[C@@H]12 [IXEROCHINOSIDE] | < 4.00 | – | < 4.00 | – | – | < 4.00 | inactive | inactive | Non-toxic | –
5 | C=C1C(=O)O[C@@H]2[C@H]3[C@H](C)C(=O)C[C@H]3[C@](C)(O)CC[C@@H]12 | 4.79 | 4.60 | < 4.00 | 4.66 | 4.57 | 4.77 | – | – | – | –
6 | C=C1C(=O)O[C@@H]2C3=C(C)C(=O)C[C@H]3[C@](C)(O)CC[C@@H]12 | – | 4.62 | < 4.00 | 4.64 | 4.66 | – | – | – | – | 4.68
7 | C[C@@H]1C(=O)O[C@H]2[C@H]1CC[C@@](C)(O)[C@@H]1CC(=O)[C@@H](C)[C@H]21 | – | 4.49 | – | 3.64 | 3.80 | – | – | – | – | –
8 | C=C1C(=O)C[C@@H]2[C@H]1[C@H]1OC(=O)C(=C)[C@@H]1CC[C@@]2(C)O | 4.96 | – | 4.19 | – | – | 4.94 | – | – | – | –
9 | CC(=O)O[C@H]1C(=O)[C@@]2(C)[C@H]([C@H](OC(=O)c3ccccc3)[C@]3(O)C[C@H](OC(=O)[C@H](O)[C@@H](NC(=O)c4ccccc4)c4ccccc4)C(C)=C1C3(C)C)[C@]1(OC(C)=O)CO[C@@H]1C[C@@H]2O [PACLITAXEL] | – | 7.40 | – | – | – | – | – | – | – | –
10 | CC1=C2[C@H]3OC(=O)[C@@H](C)[C@@H]3CC[C@@](C)(O)[C@@H]2CC1=O | < 4.00 | 4.60 | < 4.00 | 3.64 | 3.89 | < 4.00 | inactive | inactive | Non-toxic | –
